Screens deposited in PubChem by several laboratories.
The entries come from a sample that favours hits as a whole.
Bfl-1 A1 inh = inhibitors of the anti-apoptotic protein A1, read as caspase activation | MEF A1-2A-BIM cells, Caspase-Glo 3/7 luminescence, 3 h; percent of clofoctol response, vehicle zero | caspase activation, % (no concentration beside the values) | 330,000 compounds, 0.066% hits;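 active = over half of replicate activation scores above 10%, or exactly half above 10 with the replicate mean above 10; inconclusive = replicate mean below 10 yet half the replicates above 10; inactive = over half of replicates below 10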
UPR CHOP act = activators of apoptotic arm of unfolded protein response (CHOP); CHO-CHOP luciferase reporter, UPR activation, luminescence; percent of tunicamycin response over DMSO baseline; activation, % at 10 µM; 330,000 compounds, 0.34% hits; AID 449763;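 active = at 10 µM dose, activation of 40% or more, normalized to positive control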;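 also: 100% = tunicamycin at 10 µg/mL and 0% = DMSO alone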
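Test system: CHO-CHOP cells, stable luciferase reporter of PERK-eIF2a-CHOP signalling | Quantity: 500 CHO-CHOP cells per well | Buffer or medium: F12 plus 10% serum | Compound dosing: 10 µM single point, 0.5% DMSO | Schedule: 6 h compound treatment, 37 °C | Signal: Luciferase luminescence | Control set: Tunicamycin high control, DMSO low control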
XBP1 UPR activ = adaptive UPR (XBP1) activation; CHO-XBP1 luciferase reporter, IRE1-XBP1 UPR activation, luminescence; percent of tunicamycin response, DMSO as zero; activation, % at 20 µM; 330,000 compounds, 0.33% hits; AID 463104;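 active = versus positive control, 20 µM dose yields 30% or more activation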;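 also: 100% = tunicamycin at 10 µg/mL and 0% = DMSO only wells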
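Signal: luciferase luminescence; Assay system: CHO-XBP1 luciferase reporter cells; Amount: one thousand reporter cells per well; Dosing: 20 µM single concentration, DMSO 1%; Benchmarks: high control tunicamycin 10 µg/mL final, low control DMSO vehicle only; Schedule: 6 h compound exposure at 37 °C, 5% CO2; Evaluation: percent activation relative to tunicamycin reference.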
CHOP inh = inhibitors of CHOP induction in ER stress response; CHO-K1 CHOP-promoter luciferase, tunicamycin-induced, 15-18 h; inhibition, % at 10 µM; 220,000 compounds, 3.8% hits; AID 2732;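 active = compounds that reduced the stress-induced luciferase reporter signal by more than about 70% of percent inhibition, limit read from the data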;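 also: 0% = tunicamycin plus vehicle and 100% = wells without tunicamycin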
UPR XBP1 confirm = confirmation of adaptive unfolded protein response (XBP1) activators. shares compounds with XBP1 UPR activ. CHO-XBP1 IRE1-XBP1 luciferase reporter, luminescence. activation, % at 20 µM. 1,000 compounds, 63% hits. AID 485299;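 active = reporter signal at least 30% of the positive control's activation in two or more of four replicate wells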;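 also: plate controls were DMSO negative control for no effect and tunicamycin 10 µg/mL positive control for full effect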
An asterisk follows results filed as active; ? = inconclusive; . = no result shown.

SMILES | Bfl-1 A1 inh | UPR CHOP act | XBP1 UPR activ | CHOP inh | UPR XBP1 confirm
CCN=C1S/C(=C\c2cn(CC(=O)NCc3ccco3)c3ccccc23)C(=O)N1CC | ? | 0 | 116* | . | 97*
COc1ccc2c(C)nc(Nc3nc(-c4ccccc4)cc(=O)[nH]3)nc2c1 | 0 | -7 | 9 | 20 | .
Cn1nc(C(F)(F)F)c(/C=N/OC(=O)c2ccccc2Cl)c1SCc1ccc(Cl)cc1 | -1 | 2 | 9 | 0 | .
COc1cc([C@@H]2c3cc4c(cc3[C@@H](O)[C@H]3COC(=O)[C@H]23)OCO4)cc(OC)c1O[Si](C)(C)C(C)(C)C | 1 | 1 | 58* | 87* | 48*
CCOc1cccc2sc(N(CCCN(C)C)C(=O)c3ccc(S(=O)(=O)N4CCc5ccccc5C4)cc3)nc12 | 0 | 27 | 35* | . | 14
C=CC[C@@H](CC(=O)N[C@@H](CO)Cc1ccccc1)C(=O)NC[C@@H](OC(=O)[C@@H](CC=C)Cc1ccc(F)cc1)c1ccccc1 | 0 | 5 | 32* | . | 2
CCCCc1nnc2c(N(C)S(=O)(=O)c3ccc(C)cc3)nc3ccccc3n12 | -1 | 1 | -1 | 5 | .
O=C(Nc1cccc(-c2cnc3ccccc3n2)c1)c1ccccc1 | -1 | 4 | 2 | 1 | .
O=C(N/N=C/c1ccco1)c1cc2ccccc2o1 | 0 | 4 | -5 | . | .
C=CCn1c(SCc2nc3ccccc3c(=O)[nH]2)nc2sc3c(c2c1=O)CCCC3 | 1 | 0 | 132* | -12 | -1
COCCn1c(-c2cccs2)nc2c(c(=O)c3ccccc3n2C)c1=O | . | . | . | 0 | .
O=[N+]([O-])c1cccc(/C=C/c2ccc3cccc(O)c3n2)c1 | -7 | 32 | 98* | . | 158*
O=C(Nc1nc2ccccc2s1)c1cc2c(s1)-c1ccccc1OC2 | -1 | 24 | 134* | 22 | 93*
CCCCCn1c(N)c(-c2nc3ccccc3o2)c2c([N+](=O)[O-])nn(CC)c(=O)c21 | -1 | 16 | 38* | 23 | 53*
COC(=O)c1ccccc1NC1=C/C(=N\S(=O)(=O)c2ccc(C(=O)O)cc2)c2ccccc2C1=O | 1 | 23 | 4 | . | .
O=C(OCc1nc(-c2ccccc2Cl)no1)c1ccco1 | 0 | 2 | 1 | . | .
Fc1ccc(NC(=S)N2CCN(c3cccc(C(F)(F)F)c3)CC2)cc1 | 0 | -1 | -2 | 51 | .
Cc1ccc(-c2cc(C(F)F)nc3sc4c(=O)[nH]cnc4c23)cc1 | 0 | 26 | 44* | . | 19
CC(=O)c1cccc(NC(=S)N2CCN(CCN3C(=O)c4cccc5cccc(c45)C3=O)CC2)c1 | -1 | 36 | 159* | -12 | -1
Cc1ccc(-c2cc(C(=O)N3CCN(c4ccccc4O)CC3)c3ccccc3n2)o1 | -1 | 4 | 38* | . | 1
COc1ccc(CC2S/C(=N/N=C/c3ccc(O)cc3)NC2=O)cc1 (configuration not stated) | 0 | 5 | 2 | 2 | .
CCOc1ccc2nc(NC3=NC(C)(C)C=C(C)N3)nc(C)c2c1 | 0 | -2 | 1 | 4 | .
CC(C)CC(NC(=O)C1CCC(C)CC1)C(=O)Nc1ccc2c(c1)OCCO2 (configuration not stated) | 0 | -3 | -6 | 46 | .
Cc1ccc2nc(Nc3nc(C)cc(-c4ccccc4)n3)[nH]c(=O)c2c1 | -1 | 7 | 31* | 48 | 62*
O=C(Nc1nc2ccc(Cl)cc2s1)c1ccc(N2CCCCC2)c([N+](=O)[O-])c1 | 0 | 30 | 33* | -9 | 83*
SMILES | Bfl-1 A1 inh | UPR CHOP act | XBP1 UPR activ | CHOP inh | UPR XBP1 confirm
COC(=O)CSc1nc(N)c2c3c(sc2n1)C(c1ccccc1)SC(c1ccccc1)C3 (configuration not stated) | 16* | -7 | 38* | -80 | 14
O=C(CSc1ccc2c(c1)OCCO2)Nc1cccnc1 | -2 | -1 | -2 | -7 | .
COc1ccc(C2=NS(=O)(=O)N(C)C(C(=O)NCc3cccs3)=C2)cc1OC | 1 | 4 | -2 | . | .
O=c1[nH]c(NCc2ccccc2)nc2c1CCC2 | 1 | 0 | 0 | 10 | .
Cc1cnc(Nc2nc3ccccc3o2)nc1C(=O)Nc1cccc(C(F)(F)F)c1 | 0 | 3 | 45* | 91* | 9
CC(=O)c1c(C(C)=O)c(C)n(-c2cccc([N+](=O)[O-])c2)c1C | 0 | 2 | 2 | 7 | .
OCCCn1c(C2CCCN2c2nc(-c3ccc(F)cc3)cs2)nc2cc(Cl)c(N3CCCCC3)cc21 (configuration not stated) | 0 | 0 | 100* | . | 48*
O=c1c2ccccc2nc(COc2ccccc2)n1/N=C/c1ccc(O)c(O)c1 | 0 | 3 | 32* | -8 | 24
